Source: ChEMBL document CHEMBL1137307, “Further studies on imidazo[4,5-b]pyridine AT1 angiotensin II receptor antagonists. Effects of the transformation of the 4-phenylquinoline backbone into 4-phenylisoquinolinone or 1-phenylindene scaffolds” (J Med Chem, 2006)
Blank lines part the entries; values can stand above or below the molecule they belong to.

Columns and labels:
[1] = biological target: T1, Angiotensin II receptor (AT-1) type-1 (Rattus norvegicus, UniProt P29089+P25095); experiment: Displacement of [125I]Sar1,Ile8-Ang2 from AT1 receptor in rat hepatic membrane; assay type: cell membranes, Liver
T1 sequence (P29089 whole entry): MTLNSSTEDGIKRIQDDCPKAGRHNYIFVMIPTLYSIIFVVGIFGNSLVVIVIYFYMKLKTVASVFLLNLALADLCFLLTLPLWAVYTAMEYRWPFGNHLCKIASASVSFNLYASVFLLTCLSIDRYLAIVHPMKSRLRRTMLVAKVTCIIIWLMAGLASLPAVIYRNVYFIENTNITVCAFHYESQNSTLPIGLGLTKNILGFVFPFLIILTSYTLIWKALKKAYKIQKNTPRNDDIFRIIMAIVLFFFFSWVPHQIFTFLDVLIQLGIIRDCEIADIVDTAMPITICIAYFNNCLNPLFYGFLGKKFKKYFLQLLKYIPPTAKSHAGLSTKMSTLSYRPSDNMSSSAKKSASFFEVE
T1 sequence (P25095 whole entry): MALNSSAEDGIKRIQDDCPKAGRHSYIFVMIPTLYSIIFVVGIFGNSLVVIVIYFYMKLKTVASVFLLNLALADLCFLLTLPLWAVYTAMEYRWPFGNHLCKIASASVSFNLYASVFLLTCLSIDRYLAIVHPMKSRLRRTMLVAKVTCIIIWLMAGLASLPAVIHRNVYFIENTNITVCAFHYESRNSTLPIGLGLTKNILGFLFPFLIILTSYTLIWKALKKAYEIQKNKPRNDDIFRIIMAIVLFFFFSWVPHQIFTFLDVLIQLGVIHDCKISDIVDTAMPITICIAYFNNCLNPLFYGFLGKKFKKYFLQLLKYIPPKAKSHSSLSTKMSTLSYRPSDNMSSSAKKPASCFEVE
Outline: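 Rat liver membranes from male Wistar rats, prepared by differential centrifugation (750g, then 50 000g), 25 µg protein per well in 50 mM Tris-HCl, 100 mM NaCl, 10 mM MgCl₂, 1 mM EDTA, bacitracin, PMSF, 0.1% BSA, pH 7.4. Nonspecific binding defined with 1 µM Ang II. Filtration read-out. IC50 given as mean ± SEM of three determinations.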

[2] = AUC in Sprague-Dawley rat at 3 mg/kg, iv; assay type: ADME, organism-based; design: dose 3 mg/kg, route intravenous; details: plasma
Outline: (§1)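 Fasted Sprague-Dawley rats, 250-300 g, dosed orally or by tail-vein injection. Blood sampled at selected times and plasma analysed by HPLC. t1/2 (terminal), AUC, observed Cmax and tmax calculated from plasma concentration-time data.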

[3] = Apparent permeability from apical to basolateral side of Caco-2 cell; assay type: ADME, cell-based; details: human
Outline: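 Caco-2 cells grown in DMEM with 10% FBS on polycarbonate supports, 15-21 days at 37 °C. Compound dosed apically at 10-100 µM final in HBSS with 1% DMSO, at 37 °C, apical-to-basolateral direction. Monolayer integrity checked by [¹⁴C]mannitol permeability. Transported compound measured by HPLC-MS; Papp calculated by equation.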

[4] = biological target: T2, Type-1 angiotensin II receptor (Oryctolagus cuniculus, UniProt P34976); experiment: Antagonist activity against AT1 receptor assessed as inhibition of Ang2-induced rabbit aortic strip contraction; assay type: functional
T2 sequence (P34976 whole entry): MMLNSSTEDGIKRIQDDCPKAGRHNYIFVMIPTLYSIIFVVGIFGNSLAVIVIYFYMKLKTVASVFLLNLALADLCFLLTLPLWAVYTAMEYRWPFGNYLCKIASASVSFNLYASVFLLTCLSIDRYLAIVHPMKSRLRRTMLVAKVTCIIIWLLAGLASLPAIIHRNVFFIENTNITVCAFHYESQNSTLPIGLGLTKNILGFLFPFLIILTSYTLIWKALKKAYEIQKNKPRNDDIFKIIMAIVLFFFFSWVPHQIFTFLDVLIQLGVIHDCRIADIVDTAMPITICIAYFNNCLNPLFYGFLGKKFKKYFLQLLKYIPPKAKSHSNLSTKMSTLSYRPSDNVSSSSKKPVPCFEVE
Outline: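 Rabbit aortic strips equilibrated 1 h, washed every 10 min. An Ang II cumulative curve was run, then 30 min washout. Antagonist or vehicle applied for 60 min before a submaximal (70-80%) Ang II challenge, 5 nM in controls. One antagonist concentration per tissue. Response read as % inhibition of contraction; IC50 derived from the regression line.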

[5] = Terminal half life in Sprague-Dawley rat at 3 mg/kg, iv; assay type: ADME, organism-based; design: dose 3 mg/kg, route intravenous; details: in vivo, read-out: beta t1/2 (converted); outline: as §1
[6] = Oral bioavailability in Sprague-Dawley rat at 10 mg/kg, po; details: in vivo
[7] = Tmax in Sprague-Dawley rat at 30 mg/kg, po; assay type: ADME, organism-based; design: dose 30 mg/kg, route oral; details: in vivo; outline: as §1
[8] = Cmax in Sprague-Dawley rat at 30 mg/kg, po; assay type: ADME, organism-based; design: dose 30 mg/kg, route oral; details: in vivo; outline: as §1
[9] = Oral bioavailability in Sprague-Dawley rat at 30 mg/kg, po; assay type: ADME, organism-based; details: in vivo; outline: as §1
[10] = Terminal half life in Sprague-Dawley rat at 30 mg/kg, po; assay type: ADME, organism-based; design: dose 30 mg/kg, route oral; details: in vivo, read-out: beta t1/2 (converted); outline: as §1
[11] = AUC in Sprague-Dawley rat at 30 mg/kg, po; assay type: ADME, organism-based; design: dose 30 mg/kg, route oral; details: plasma
Outline: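 Fasted Sprague-Dawley rats (250-300 g) given compound orally; blood sampled at selected times after dosing, plasma analysed by HPLC, and area under the plasma concentration-time curve calculated.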

Structure (SMILES): CCCc1nc2c(C)cc(C)nc2n1Cc1ccc(C2=C(C(=O)NS(C)(=O)=O)C(=O)c3ccccc32)cc1
IC50 [1]: 0.054 µM

Structure (SMILES): CCCc1nc2c(C)cc(C)nc2n1Cc1ccc(C2(CC(=O)O)CC(=O)c3ccccc32)cc1 (configuration not stated)
IC50 [1]: 0.139 µM

Structure (SMILES): C=C1C(C(=O)O)=C(c2ccc(Cn3c(CCC)nc4c(C)cc(C)nc43)cc2)c2ccccc21
IC50 [1]: 0.06 µM

Structure (SMILES): CCCCc1nc2c(C)cc(C)nc2n1Cc1ccc(-c2c(C(=O)O)n(C)c(=O)c3ccccc23)cc1
IC50 [1]: 0.0062 µM | Papp A→B [3]: 0.01 ×10⁻⁶ cm/s

Structure (SMILES): CCCc1nc2c(C)cc(C)nc2n1Cc1ccc(C2=C(C(=O)O)C(C)c3ccccc32)cc1 (configuration not stated)
IC50 [1]: 0.099 µM

Structure (SMILES): CCCc1nc2c(C)cc(C)nc2n1Cc1ccc(C2=C(C(=O)O)C(O)(CC)c3ccccc32)cc1 (configuration not stated)
IC50 [1]: 0.015 µM

Structure (SMILES): CCCc1nc2c(C)cc(C)nc2n1Cc1ccc(C2=C(C(=O)O)C(C)(O)c3ccccc32)cc1 (configuration not stated)
IC50 [1]: 0.011 µM | IC50 [4]: 0.033 µM

Structure (SMILES): CCCc1nc2c(C)cc(C)nc2n1Cc1ccc(C2(C(C(=O)O)C(=O)O)CC(=O)c3ccccc32)cc1 (configuration not stated)
IC50 [1]: 0.055 µM

Structure (SMILES): CCCc1nc2c(C)cc(C)nc2n1Cc1ccc(C2C(C(=O)O)=C(C)c3ccccc32)cc1 (configuration not stated)
IC50 [1]: 0.047 µM

Structure (SMILES): CCCc1nc2c(C)cc(C)nc2n1Cc1ccc(C2=C(C(=O)NS(=O)(=O)c3ccccc3)C(=O)c3ccccc32)cc1
IC50 [1]: 0.131 µM

Structure (SMILES): CCCCc1nc(Cl)c(CO)n1Cc1ccc(-c2ccccc2-c2nn[nH]n2)cc1 [LOSARTAN]
AUC [2]: 12400 ng·h/mL | Tmax [7]: 30 min | Cmax [8]: 27500 ng/mL | Papp A→B [3]: 1.15 ×10⁻⁶ cm/s | bioavailability [9]: 60% | half-life [10]: 180 min | AUC [11]: 74800 ng·h/mL | half-life [5]: 282 min

Next, values leading:

IC50 [1]: > 0.3 µM
Structure (SMILES): CCCCc1nc2c(C)cc(C)nc2n1Cc1ccc(-c2c(-c3nn[nH]n3)n(C)c(=O)c3ccccc23)cc1

IC50 [1]: 0.0052 µM | AUC [2]: 630 ng·h/mL | Papp A→B [3]: 0.03 ×10⁻⁶ cm/s | IC50 [4]: 0.0046 µM | half-life [5]: 13.2 min | bioavailability [6]: 0%
Structure (SMILES): CCc1nc2c(C)cc(C)nc2n1Cc1ccc(-c2c(C(=O)O)n(C)c(=O)c3ccccc23)cc1

IC50 [1]: > 0.3 µM
Structure (SMILES): CCCc1nc2c(C)cc(C)nc2n1Cc1ccc(-c2c(-c3nn[nH]n3)n(C)c(=O)c3ccccc23)cc1

IC50 [1]: 0.0077 µM | AUC [2]: 340 ng·h/mL | half-life [5]: 18 min
Structure (SMILES): CCCc1nc2c(C)cc(C)nc2n1Cc1ccc(-c2c(C(=O)O)c(Cl)nc3ccccc23)cc1

IC50 [1]: > 0.3 µM
Structure (SMILES): CCc1nc2c(C)cc(C)nc2n1Cc1ccc(-c2c(-c3nn[nH]n3)n(C)c(=O)c3ccccc23)cc1

IC50 [1]: 0.053 µM
Structure (SMILES): CCc1nc2c(C)cc(C)nc2n1Cc1ccc(C2=C(C(=O)O)C(=O)c3ccccc32)cc1

IC50 [1]: 0.0057 µM
Structure (SMILES): CCCc1nc2c(C)cc(C)nc2n1Cc1ccc(-c2c(C(=O)O)n(C)c(=O)c3ccccc23)cc1

IC50 [1]: 0.009 µM | AUC [2]: 500 ng·h/mL | IC50 [4]: 0.013 µM | half-life [5]: 19.8 min
Structure (SMILES): CCCc1nc2c(C)cc(C)nc2n1Cc1ccc(-c2c(C(=O)O)c(C)nc3ccccc23)cc1

IC50 [1]: 0.0069 µM | AUC [2]: 890 ng·h/mL | Tmax [7]: 30 min | Cmax [8]: 4200 ng/mL | Papp A→B [3]: 0.1 ×10⁻⁶ cm/s | IC50 [4]: 0.0089 µM | bioavailability [9]: 49% | half-life [10]: 60 min | AUC [11]: 4400 ng·h/mL | half-life [5]: 40.8 min
Structure (SMILES): CCc1nc2c(C)cc(C)nc2n1Cc1ccc(-c2c(-c3nn[nH]n3)cnc3ccccc23)cc1

IC50 [1]: 0.0042 µM | AUC [2]: 520 ng·h/mL | IC50 [4]: 0.0033 µM | half-life [5]: 16.8 min
Structure (SMILES): CCCc1nc2c(C)cc(C)nc2n1Cc1ccc(-c2c(C(=O)O)c(N)nc3ccccc23)cc1
